Laboratory results: ChEMBL document CHEMBL1141075, “4-Oxo-4,7-dihydrothieno[2,3-b]pyridines as non-nucleoside inhibitors of human cytomegalovirus and related herpesvirus polymerases” (J Med Chem, 2005)
pIC50: −log10 of the molar value.

Legend:
Vero [1] = assay: Antiviral activity against herpes simplex virus type 1 KOS (AraAr13) plaque forming unit grown on Human foreskin fibroblast cells upon incubation for 1 hour at 37 degrees C with compound dissolved in DMSO; type: functional, cell-based; conditions: Chlorocebus sabaeus
Method in brief: (§1)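 Plaque reduction: about 50 PFU added per well of a 24-well dish of the appropriate cells, 1 h at 37 °C, then the inoculum was replaced by drug-containing DMEM with 10% FBS and 0.8% carboxymethyl cellulose. DMSO stocks were 200-fold. Plates were held at 37 °C until plaques formed. Plaques were counted microscopically or after crystal violet stain. Percent inhibition was taken against the uninhibited control, with IC50 by linear regression.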

Vero [2] = assay: Antiviral activity against herpes simplex virus type 2 (WT) plaque forming unit grown on Human foreskin fibroblast cells upon incubation for 1 hour at 37 degrees C with compound dissolved in DMSO; type: functional, cell-based; conditions: Chlorocebus sabaeus
Method in brief: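 Plaque reduction: about 50 PFU per well onto the appropriate cell monolayer, adsorbed 1 h at 37 °C. Inoculum was then replaced with DMEM containing 10% FBS, 0.8% carboxymethyl cellulose and diluted compound from 200-fold DMSO stocks. Plates were held at 37 °C until plaques formed, which were counted microscopically or after crystal violet staining. IC50 came from linear regression of % inhibition versus untreated control, as the mean of two determinations.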

Vero [3] = assay: Antiviral activity against herpes simplex virus type 1 Patton (WT) plaque forming unit grown on Human foreskin fibroblast cells upon incubation for 1 hour at 37 degrees C with compound dissolved in DMSO; type: functional, cell-based; conditions: Chlorocebus sabaeus; method in brief: as §1
Vero [4] = assay: Antiviral activity against herpes simplex virus type 1 KOS (WT) plaque forming unit grown on African green monkey kidney Vero cells upon incubation for 1 hour at 37 degrees C with compound dissolved in DMSO; conditions: Chlorocebus sabaeus
Vero [5] = assay: Antiviral activity against herpes simplex virus type 2 (V826A) plaque forming unit grown on Human foreskin fibroblast cells upon incubation for 1 hour at 37 degrees C with compound dissolved in DMSO; type: functional, cell-based; conditions: Chlorocebus sabaeus; method in brief: as §1
Vero [6] = assay: Antiviral activity against herpes simplex virus type 1 KOS (V823A) plaque forming unit grown on Human foreskin fibroblast cells upon incubation for 1 hour at 37 degrees C with compound dissolved in DMSO; type: functional, cell-based; conditions: Chlorocebus sabaeus; method in brief: as §1
HFF = assay: Antiviral activity against human cytomegalovirus Ad169 (WT) plaque forming unit grown on Human foreskin fibroblast cells upon incubation for 1 hour at 37 degrees C with compound dissolved in DMSO; type: functional, cell-based, Human betaherpesvirus 5; method in brief: as §1

SMILES: Cn1cc(C(=O)NCc2ccc(Cl)cc2)c(=O)c2cc(CN3CCOCC3)sc21
- pIC50 (Vero [1]): 5.68
- pIC50 (Vero [2]): 6.10
- pIC50 (Vero [3]): 5.27
- pIC50 (Vero [4]): 5.25
- pIC50 (Vero [5]): < 4.30
- pIC50 (Vero [6]): < 4.30
- pIC50 (HFF): 5.82
